High-throughput results: PubChem, several laboratories
MC4R antag cAMP = antagonists of human melanocortin 4 receptor (MC4R). P32245. MC4R-expressing cells, MTII-stimulated cAMP, LANCE TR-FRET. inhibition, % at 6.5 µM. 360,000 compounds, 0.48% hits. AID 540295;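 active means inhibition above its plate's cutoff, the mean of tested wells on that plate plus 3 SD, cut at about 29% in these data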;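 further: 0% = Melanotan II alone and 100% = Melanotan II plus saturating MCL0020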
Target sequence (P32245 whole entry, looked up): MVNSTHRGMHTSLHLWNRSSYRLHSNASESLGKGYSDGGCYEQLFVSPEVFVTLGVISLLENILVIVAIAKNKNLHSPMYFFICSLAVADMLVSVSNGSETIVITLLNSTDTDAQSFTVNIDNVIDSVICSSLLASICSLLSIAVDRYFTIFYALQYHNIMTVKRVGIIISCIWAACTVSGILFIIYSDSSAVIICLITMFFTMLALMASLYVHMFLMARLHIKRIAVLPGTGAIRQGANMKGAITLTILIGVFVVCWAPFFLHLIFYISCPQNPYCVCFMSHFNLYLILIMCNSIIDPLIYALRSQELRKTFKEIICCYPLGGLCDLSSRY
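System: U2OS-MC4R stable cell line; Technique: Eu-cAMP/anti-cAMP TR-FRET, emission 671 nm; Repeats: single well per compound; Also added: Melanotan II; Dosing: one concentration, 6.5 µM nominal; Schedule: 30-min compound, 1-h challenge, 1-h detection, room temperature.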
NTR1 ag = NTR1 (human) agonism; P30989; AID 493036; activation, % at 20 µM; NTR1-U2OS beta-arrestin-GFP spot imaging, agonist mode; 330,000 compounds, 0.17% hits;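 active means activation at or above 40% of the spot to cytoplasm intensity ratio, with at least 20 cells analyzed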;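 further: 0% = DMSO without peptide and 100% = 100 nM NTR1 peptide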
Target sequence (P30989 whole entry, looked up): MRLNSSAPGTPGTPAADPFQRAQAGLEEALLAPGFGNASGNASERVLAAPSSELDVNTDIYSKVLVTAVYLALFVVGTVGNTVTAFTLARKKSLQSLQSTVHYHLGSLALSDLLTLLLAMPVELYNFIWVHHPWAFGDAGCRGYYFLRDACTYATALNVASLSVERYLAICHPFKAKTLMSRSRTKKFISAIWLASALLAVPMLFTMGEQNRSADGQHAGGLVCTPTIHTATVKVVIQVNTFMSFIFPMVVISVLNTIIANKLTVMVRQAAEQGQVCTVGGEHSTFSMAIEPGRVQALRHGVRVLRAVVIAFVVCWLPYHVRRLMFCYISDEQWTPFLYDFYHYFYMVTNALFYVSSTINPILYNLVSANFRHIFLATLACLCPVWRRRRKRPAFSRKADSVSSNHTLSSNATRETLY
MC4R ag barr = human MC4R agonism via beta-arrestin. P32245. U2OS MC4R beta-arrestin complementation, luminescence; percent of melanotan II response, DMSO zero. activation, % at 8.9 µM. 360,000 compounds, 0.98% hits. AID 540308;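 active means activation above a per-plate cutoff, the mean activation of sample wells on that plate plus 3 SD, cut at about 8% in these data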
NOD2-RIPK2 inh = blocks binding of human NOD2 to RIPK2; 360,000 compounds, 0.38% hits; inhibition, % at 4.98 µM; O43353; CHO BLA complementation NOD2-RIPK2, CCF4 ratio; in the data active means inhibition above about 21%;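 further: 0% = vehicle only and 100% = reference blocker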
TLR4 MyD88 comp = inhibitors of human TLR4-MyD88 binding; O00206+Q99836; HeLa CL3-4 TLR4/MyD88 BLA complementation, FRET ratio; inhibition, % at 8.4 µM; 200,000 compounds, 0.18% hits; in the data active means inhibition above about 25%;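 further: 0% = vehicle and 100% = reference inhibitor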
TLR9-MyD88 block = inhibitors of human TLR9-MyD88 binding | Q9NR96+Q99836 | 340,000 compounds, 0.21% hits | inhibition, % at 4.98 µM | CHO BLA complementation TLR9-MyD88, CCF4 FRET ratio;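 active means inhibition above the mean over all tested compounds plus 3 SD, cut at about 21% in these data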;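 further: 0% = DMSO only wells and 100% = clavulanate BLA inhibitor control wells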
TLR9-MyD88 conf = confirmation of human TLR9-MyD88 binding inhibitors; shares compounds with TLR9-MyD88 block; CHO TLR9/MyD88 BLA complementation, CCF4 FRET ratio; inhibition, % at 4.98 µM; 680 compounds, 51% hits; AID 540250;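 active means mean inhibition across three repeats above about 21% taken from the earlier screen, limit read from the data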;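 further: blue over green emission ratio reports constitutive TLR9 MyD88 association via BLA complementation; 0% = DMSO vehicle wells and 100% = clavulanate BLA inhibitor wells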
BLA counter-1 = beta-lactamase reporter inhibition, counter-screen artifact. shares compounds with TLR9-MyD88 block. CHO-BLA cells, CCF4 FRET ratio, BLA reporter. inhibition, % at 4.98 µM. 680 compounds, 7% hits. AID 540251;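 active means mean inhibition above a 50% cutoff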;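 further: counterscreen of TLR9-MyD88 hits on CMV-driven BLA in CHO-K1 cells; 0% = DMSO alone and 100% = clavulanate blocking BLA; higher means less blue over green ratio so more BLA blockade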
TLR9 CHO tox = CHO cell toxicity counter-screen for TLR9-MyD88 inhibitors | inhibition, % at 4.98 µM | TLR9-MyD88 CHO cells cytotoxicity, luminescence | 680 compounds, 39% hits | shares compounds with TLR9-MyD88 block | AID 588336; in the data active means inhibition above about 11%
cAMP nonselect = U2OS forskolin cAMP inhibition counter-screen; parental U2OS, LANCE TR-FRET; inhibition, % at 6.5 µM; 1,600 compounds, 26% hits; shares compounds with MC4R antag cAMP;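 active means mean inhibition over triplicates above the low-control well mean plus 3 SD, set per campaign, cut at about 13% in these data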;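 further: signal is single emission at 671 nm which falls as cellular cAMP rises; 0% = forskolin-stimulated wells and 100% = buffer without forskolin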
MC4R antag conf = human MC4R cAMP antagonism confirmation. inhibition, % at 6.5 µM. shares compounds with MC4R antag cAMP. 1,600 compounds, 27% hits. MC4R-expressing cells, MTII-stimulated cAMP, TR-FRET. AID 602195; in the data active means inhibition above about 29%;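 further: 0% = agonist stimulated wells alone and 100% = agonist stimulated wells plus saturating reference antagonist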
MC4R barr ag = human MC4R beta-arrestin agonism confirmation; U2OS MC4R beta-arrestin recruitment, luminescence; scaled DMSO 0%, Melanotan II 100%; activation, % at 8.9 µM; shares compounds with MC4R ag barr; 2,400 compounds, 31% hits;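 active means mean activation across replicates above the hit cutoff set in the earlier primary screen, cut at about 8% in these data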
MOR-DOR barr ag = counter-screen for MC4R agonists: agonists of mu-delta opioid heterodimer; shares compounds with MC4R ag barr; U2OS PathHunter beta-arrestin, beta-gal luminescence; percent of deltorphin B response, DMSO zero; activation, % at 9.2 µM; 2,400 compounds, 5.8% hits;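 active means mean activation across replicates exceeds the hit threshold derived in the earlier primary screen, cut at about 18% in these data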;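 further: 100% = deltorphin B at 0.9 µM final and 0% = DMSO alone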
NOD2-RIPK2 conf = NOD2-RIPK2 interaction inhibition confirmed. shares compounds with NOD2-RIPK2 inh. CHO cells, NOD2-RIPK2 BLA complementation, CCF4 FRET. inhibition, % at 4.98 µM. 1,200 compounds, 70% hits. AID 624370;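 active means mean inhibition across replicates above a set limit taken from the earlier primary screen, cut at about 21% in these data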;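 further: 0% = DMSO-only wells and the high end = clavulanate BLA-blocked wells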
BLA counter-2 = counter-screen for NOD2-RIPK2 interaction inhibitors: BLA reporter. shares compounds with NOD2-RIPK2 inh. CHO BLA reporter, CCF4 FRET ratio, counterscreen. inhibition, % at 4.98 µM. 1,200 compounds, 57% hits. AID 624371;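 active means mean inhibition above the low-control mean inhibition plus three low-control SD, cut at about 11% in these data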;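 further: 0% = DMSO only wells and 100% = clavulanate high control wells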
An asterisk follows results filed as active; nt = no result shown. This is a sample that favours compounds with a hit; in the whole collection about 1.9% have one here.

SMILES | MC4R antag cAMP | NTR1 ag | MC4R ag barr | NOD2-RIPK2 inh | TLR4 MyD88 comp | TLR9-MyD88 block | cAMP nonselect | MC4R antag conf | others
O=C1NC(=O)N(Cc2ccc(F)cc2)C(=O)/C1=C\c1ccc([N+](=O)[O-])s1 | 8 | 0 | -3 | -5 | nt | -6 | nt | nt
COc1ccc2c3c([nH]c2c1)C(C)=NCC3 | 4 | -2 | 0 | 2 | 7 | -1 | nt | nt
Cc1cc(C)[n+](C2C3CC4CC(C3)CC2C4)o1 (stereo unspecified) | 3 | 1 | 1 | -4 | 12 | -3 | nt | nt
NC(=S)c1cn(C2OC(CO)C(O)C2O)c2ncnc(N)c12 (stereo unspecified) | 31* | nt | -2 | 3 | nt | -29 | 0 | 28
O=C1NC(=O)N(c2ccccc2)C(=O)/C1=C/c1ccc(Sc2ccccc2)o1 | 29* | nt | -2 | 6 | 7 | -4 | 18* | 6
CC(=O)NCC(=O)Nc1ccc(Br)cc1C(=O)c1ccccc1 | -1 | -1 | 1 | -9 | nt | 0 | nt | nt
O=C(Oc1ccc([N+](=O)[O-])cc1)N1CCC(N2CCCCC2)CC1 | 8 | -1 | -2 | -12 | -17 | -8 | nt | nt
Nc1cc(Cl)c2nonc2c1[N+](=O)[O-] | -38 | nt | -4 | 74* | 16 | 52* | nt | nt | TLR9-MyD88 conf=48*;BLA counter-1=36;TLR9 CHO tox=97*;NOD2-RIPK2 conf=76*;BLA counter-2=21*
O=c1c2ccccc2nc(-c2cccs2)n1-c1ccccc1 | 0 | 2 | -2 | 0 | -9 | -4 | nt | nt
O=C1NC(=O)N(c2cccc(Cl)c2)C(=O)/C1=C\c1ccc(Sc2nc3ccccc3[nH]2)o1 | 24 | 0 | -2 | -7 | -3 | 0 | nt | nt
Nc1ncnc2c1ccn2[C@@H]1O[C@H](CO)[C@@H](O)[C@H]1O | 45* | -1 | 0 | -26 | nt | -2 | 94* | 78*
CCN1CCC(O)(c2ccccc2)C(C(=O)c2ccccc2)C1 (stereo unspecified) | 8 | 0 | -2 | 2 | 13 | 3 | nt | nt
Cc1nc2sccc2c(=O)n1-c1ccccc1Cl | -13 | -2 | 1 | -7 | -4 | -3 | nt | nt
Cc1ccccc1CN1Cc2cnnn2-c2ccccc2C1C#N (stereo unspecified) | 37* | nt | -1 | 19 | nt | -2 | 5 | 45*
O=C(NN=Cc1ccc(N(CCCl)CCCl)cc1)C(=O)c1c[nH]c2ccccc12 | 31* | nt | 1 | 20 | nt | 16 | 2 | 27
CC1=NCCc2c1[nH]c1cc(O)ccc21 | -14 | -4 | -1 | 54* | nt | 32* | nt | nt | TLR9-MyD88 conf=26*;BLA counter-1=26;TLR9 CHO tox=-6;NOD2-RIPK2 conf=49*;BLA counter-2=51*
N[C@@H](Cc1c[nH]c2ccccc12)c1nnc(SCc2ccc(Cl)cc2)o1 | -3 | 0 | 10* | 6 | -22 | 6 | nt | nt | MC4R barr ag=4;MOR-DOR barr ag=6
COc1cccc(NP2(=O)OCC(C)([N+](=O)[O-])CO2)c1 (stereo unspecified) | 3 | nt | -1 | -5 | nt | -4 | nt | nt
Nc1cccc(SC2CC(=O)N(c3ccc(Cl)cc3C(=O)c3ccccc3)C2=O)c1 (stereo unspecified) | -5 | nt | 9.7* | -3 | nt | -2 | nt | nt | MC4R barr ag=4;MOR-DOR barr ag=9
CCOP(=O)(CCP(=O)(OCC)OCC)OCC.C[CH2][Sn]([Cl])([Cl])[CH2]C | 70* | nt | -2 | 25* | nt | -2 | 11 | 29* | NOD2-RIPK2 conf=51*;BLA counter-2=1
COc1ccccc1N1C(=O)NC(=O)/C(=C\c2cnn(-c3ccccc3)c2)C1=O | 30* | 20 | 2 | 6 | 10 | -17 | 11 | 9
CCC(=O)OC1(c2ccccc2)CCN(C)CC1C (stereo unspecified) | 11 | -2 | 2 | -7 | -4 | nt | nt | nt
Cc1ccccc1C(=O)N1Cc2cnnn2-c2ccccc2C1C#N (stereo unspecified) | 5 | nt | 2 | -6 | nt | -18 | nt | nt
Clc1cccc(Cl)c1C1N2CCCN12 (stereo unspecified) | -1 | -2 | -1 | 3 | -4 | 8 | nt | nt
C/C(=N\Nc1cccc2ccccc12)c1c(O)n(Cc2ccccc2)c(=O)[nH]c1=O | 29* | 4 | 0 | 0 | -10 | -10 | -2 | -7
C=C1C(C)C2C(Cc3ccccc3)NC(=O)C23OC(=O)/C=C/C(O)CCCC(C)C/C=C/C3C1O (stereo unspecified) | 36* | nt | 0 | -2 | nt | -8 | 1 | -2
NC(N)=N/N=C/c1cn(-c2ccccc2)nc1-c1cccs1 | -4 | 3 | 12* | 6 | -25 | 1 | nt | nt | MC4R barr ag=19*;MOR-DOR barr ag=24*
O=C(O)C1C2c3ccccc3C(c3ccccc32)C1C(=O)Nc1ccccc1 (stereo unspecified) | -4 | -1 | -2 | -9 | -13 | -12 | nt | nt
CC12CC[C@H]3[C@@H](CCC4(O)C[C@H](O)CCC34/C=N/NC(=O)c3ccccc3O)C1(O)CCC2C1=CC(=O)OC1 (stereo partly specified) | 29* | 0 | 6 | -19 | nt | 1 | -5 | -4
N[C@@H](Cc1c[nH]c2ccccc12)c1nnc(SCc2ccccc2)o1 | 0 | 0 | 0 | 7 | -1 | -8 | nt | nt
